# EBNA-1 inhibitor: blocks EBNA-1 binding to DNA | EBNA-1 DNA binding, fluorescence polarization | inhibition, % at 14.8 µM | 0.34% of 300,000 active; in the data active = inhibition above about 28%
# ZTA counter: blocks Epstein-Barr virus ZTA, an EBNA-1 counter-screen. 0.15% of 320,000 active. P03206. inhibition, % at 11 µM. ZTA-DNA binding, fluorescence polarization. AID 2234; in the data active = inhibition above about 33%
# Target sequence (P03206 whole entry, looked up): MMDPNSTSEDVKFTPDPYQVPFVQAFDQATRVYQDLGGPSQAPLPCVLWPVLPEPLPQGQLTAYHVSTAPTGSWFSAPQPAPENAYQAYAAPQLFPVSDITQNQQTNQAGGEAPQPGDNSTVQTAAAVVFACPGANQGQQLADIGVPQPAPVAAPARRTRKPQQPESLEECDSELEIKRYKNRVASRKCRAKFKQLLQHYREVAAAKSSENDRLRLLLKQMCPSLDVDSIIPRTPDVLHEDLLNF
# PREPL inhibitor: inhibits the human prolyl oligopeptidase-like enzyme. recombinant PREPL, fluorescence polarization activity-based probe. inhibition, % at 5.96 µM. 0.68% of 320,000 active;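 also: 0% = enzyme with DMSO and 100% = wells lacking enzyme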
# Apaf1 inhib: blocks human Apaf-1 apoptosome activity. AID 489030. reconstituted apoptosome caspase-3 activity, DEVD-Rh110 fluorescence. 0.71% of 330,000 active. O14727. inhibition, % at 20 µM; active = inhibition of at least 40% at 20 µM;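 also: plate controls were DMSO wells for no effect and DEVD-CHO caspase inhibitor wells for full effect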
#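 Assay system: Apoptosome proteins | Medium: pH 7.5 Hepes buffer with CHAPS, BSA, DTT | Also added: Cytochrome c and DEVD-Rh110 substrate | Times: 30 min plus 50 min, RT | Detection: Rhodamine 110 fluorescence at Ex 480/Em 540 nm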
# UBC13 polyUb: blocks human UBC13 polyubiquitin chain formation; inhibition, % at 20 µM; 0.47% of 330,000 active; P61088; TR-FRET; AID 485273; in the data active = inhibition above about 45%, passing the limit was not always enough
# Target sequence (P61088 whole entry, looked up): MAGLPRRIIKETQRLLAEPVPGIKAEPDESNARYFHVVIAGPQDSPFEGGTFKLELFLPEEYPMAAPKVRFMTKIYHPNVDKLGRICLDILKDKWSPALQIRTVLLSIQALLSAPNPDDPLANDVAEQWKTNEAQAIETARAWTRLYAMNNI
# PREPL inh cf: human PREPL inhibition, confirmation; inhibition, % at 5.96 µM; shares compounds with PREPL inhibitor; 67% of 2,000 active; recombinant PREPL, fluorescence polarization activity probe;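 also: 0% = protein with DMSO and 100% = wells lacking protein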
# * = called active by the depositor; x = no result given. Shown are actives, neighbours in structure and some others; about 1.7% of the full set was active somewhere. Rule as the data show it, unless noted: active = inhibition above about 43%; inactive = the rest.
SMILES,EBNA-1 inhibitor,ZTA counter,PREPL inhibitor,Apaf1 inhib,UBC13 polyUb,PREPL inh cf
Cc1ccc(C)c(-n2nnnc2SCC(=O)NCC2CCCO2)c1 (stereo not given),x,13.3,1.8,-1.8,3.9,x
COc1ccc(-c2cn3c(C)c(C(=O)N4CCc5ccccc5C4)sc3n2)cc1,-7.2,-12.2,50.4*,12.8,13.1,40.2
Cc1nc2cc(N)ccc2n1C1CCCCC1,0.0,-14.3,48.8*,10.1,-5.6,5.7
COc1cccc(/C=N/Nc2ccc([N+](=O)[O-])cn2)c1O,-1.6,3.0,56.1*,5.5,-61.8,18.3
Cc1ccn2c(NC3CCCC3)c(-c3ccccn3)nc2c1,-1.7,-5.2,72.0*,-0.4,34.2,68.8*
CN1CCN(C(=O)CN(Cc2ccc(Cl)cc2)S(C)(=O)=O)CC1,3.8,3.6,10.2,-24.6,3.1,x
Cc1ccc(C2CC(c3ccc(C)cc3)n3nc(N)nc3N2)cc1 (stereo not given),8.7,-4.4,52.8*,-2.7,8.4,48.2*
COC(=O)c1cc(OC)c(OC)cc1NC(=O)Nc1ccccc1OC,10.9,-3.3,1.1,0.7,7.3,x
CN(C)c1ccc(C(C(=O)NCC2CCCO2)N(C(=O)c2snc(C(N)=O)c2N)c2ccc3c(c2)OCO3)cc1 (stereo not given),-11.6,16.3,10.4,20.7,38.1,x
CCN(CC)CCC(c1cc(OC)c(OC)c(OC)c1)c1c(O)cc(OC)cc1OC (stereo not given),2.7,7.2,44.7*,-1.9,12.9,47.0*
O=C(Nc1ccccc1Sc1ccccc1)c1ccccc1,9.1,-9.6,-17.2,19.8,9.1,x
Oc1ccc(/C=N/Nc2ccnc3cc(Cl)ccc23)cc1O,-2.0,1.2,54.5*,5.3,-8.1,35.6
COc1cc2nc(N(CCN(C)C)C(=O)c3ccc4ccccc4c3)sc2cc1OC,0.2,-20.7,18.2,15.1,11.4,x
c1ccc(CN2CCN(c3nc(N4CCOCC4)c4ccccc4n3)CC2)cc1,0.8,11.6,46.1*,6.2,4.3,38.5
O=C(COc1coc(CN2CCN(c3ccc(F)cc3)CC2)cc1=O)NC1CCCC1,0.6,8.0,22.0,-1.7,-0.3,x
CCOC(=O)C1=C(CS(=O)(=O)c2ccc(C)cc2)NC(=O)NC1c1cc(OC)c(OC)c(OC)c1 (stereo not given),-6.0,1.6,45.2*,1.5,-10.6,40.5
c1ccc(-c2nc3ccccn3c2NC2CCCC2)nc1,-4.4,2.5,62.8*,7.5,6.1,64.9*
O=c1oc2c3c4c(cc2c(C(F)(F)F)c1CCN1CCOCC1)CCCN4CCC3,-10.8,10.6,54.8*,20.4,-141.7,60.6*
COc1ccc2[nH]c3c(N4CCC(O)(c5cccc(C(F)(F)F)c5)CC4)ncnc3c2c1,0.9,1.6,49.7*,22.2,6.8,45.1*
CCOC(=O)c1c(NC(=O)CSc2nncn2C)sc(C)c1C,-7.3,4.4,10.9,x,x,x
COc1cc(/C=C(/NC(=O)c2ccccc2)C(=O)N2CCN(C)CC2)c([N+](=O)[O-])cc1OC,11.5,-2.6,-6.0,-12.3,-2.9,x
COc1ccc(NS(=O)(=O)c2ccc(NN=Cc3ccc(C(=O)O)cc3)c([N+](=O)[O-])c2)cc1,x,x,45.1*,11.1,-101.2,40.0
Clc1ccc(C2=C3CCCCn4c(-c5ccccc5)c[n+](c43)C2)cc1,7.4,3.0,50.0*,32.8,14.3,27.2
COc1cc(/C=C2\SC(=Nc3ccc(O)cc3)NC2=O)cc(OC)c1OC,-7.1,-9.0,12.0,-4.1,12.1,x
O=C(O)CSc1ncnc2sc3c(c12)CCCC3,-1.3,-14.5,16.8,-9.0,1.6,x
SMILES,EBNA-1 inhibitor,ZTA counter,PREPL inhibitor,Apaf1 inhib,UBC13 polyUb,PREPL inh cf
CC(C)(C)NC(=O)COC(=O)CCC(=O)c1ccc(F)cc1,6.5,-1.2,6.7,-8.1,4.0,x
Oc1ccc(Nc2nc(N3CCCC3)c3ccccc3n2)cc1,2.6,-2.6,72.3*,21.6,27.7,65.7*
Cc1cc2cc(CNC(=O)c3ccc(Br)o3)ccc2[nH]1,3.5,5.3,53.1*,27.9,-11.0,23.8
Cc1ccc(C(=O)Oc2cc(C)n(C)c(=O)c2)cc1,-6.5,-7.9,47.3*,7.5,-7.2,26.1
CCCCC1=CC2=C(c3ccco3)C(=O)C(C)(OC(=O)c3ccc(OC)cc3)C(=O)C2=CN1CCCOC(C)C (stereo not given),-0.5,-0.8,21.2,2.3,0.1,x
O=C1OC(Cc2ccncc2)C(O)=C1C1=NCCCN1 (stereo not given),1.3,0.0,7.6,-8.5,-6.3,x
O=C(O)/C=C1\NC(=O)c2ccccc21,0.2,1.7,1.5,8.4,-5.3,x
CC(/C=N/NC(=O)c1ccccc1C)=C\c1ccccc1,-1.0,-5.9,7.5,-7.0,5.6,x
Cc1cccc2cc(C(c3nnnn3Cc3ccc4c(c3)OCO4)N3CCCC3)c(=O)[nH]c12 (stereo not given),0.9,-5.5,11.7,5.2,-6.7,x
Cc1ccc(Cl)cc1NC(=O)C[n+]1ccc(Cc2ccc([N+](=O)[O-])cc2)cc1,3.5,-3.2,67.5*,4.4,30.7,6.3
COC(=O)c1sccc1-c1ccc(/C=N/OC(=O)c2ccccc2)o1,1.4,-10.2,43.4*,12.8,-9.1,38.1
Nc1ccc2nc(CCCCCCCCc3nc4ccc(N)cc4[nH]3)[nH]c2c1,-5.3,6.5,70.4*,1.2,-5.8,23.5
NC(=O)c1ccc(-c2c(-c3ccccc3)sc3ccccc23)cc1,x,6.5,-2.4,7.7,5.0,x
Cc1ccc(-c2cccc(C(=O)NCCc3ccccc3)n2)c2ccccc12,-2.8,-10.8,-1.2,24.1,10.2,x
O=c1cc(-c2ccc(O)cc2)oc2c(-c3c(O)cc(O)c4c(=O)cc(-c5ccc(O)cc5)oc34)c(O)cc(O)c12,x,x,50.6*,-11.5,-14.2,15.1
COc1ccc(N2CCN(c3oc(-c4ccco4)nc3C#N)CC2)cc1,0.5,3.9,43.8*,-10.7,5.9,35.4
C(=N\Nc1ncnc2ccccc12)/c1ccccc1,-1.6,-7.3,45.0*,17.6,-10.5,20.7
CCCCCCn1c(CN2CCN(CCO)CC2)nc2c1c(=O)n(C)c(=O)n2C,9.5,5.1,-1.8,-3.0,2.5,x
COc1cc(C(=O)Oc2ccc3ccc(O)cc3c2)cc(OC)c1OC,5.5,-0.7,7.5,17.5,2.0,x
CCN(CC)C(=O)CC(c1cc(OC)c(OC)c(OC)c1)c1c(O)cc(OC)cc1OC (stereo not given),-4.6,-15.1,-3.1,5.2,-1.4,x
COc1cc(/C=N/n2c(C)n[nH]c2=S)ccc1OCc1ccc(F)cc1,-4.3,-6.5,49.5*,17.1,-2.0,42.2
O=C(CN1CCCC1)Nc1c(C(=O)C2CC2)oc2ccccc12,-3.5,3.6,-34.8,-15.8,1.8,x
CCCCOC(=O)CSCC(=O)Nc1cc(C)on1,6.5,11.7,2.4,-10.2,-1.1,x
Cc1cc[n+](CC(=O)c2cccc([N+](=O)[O-])c2)c2ccccc12,-14.9,-2.0,44.8*,14.2,6.5,14.5
Cc1ccc2nc(-c3sc4nc(C)cc(C)c4c3N)[nH]c2c1,-5.6,4.8,72.8*,21.5,1.1,37.3

# Screening results (PubChem)
